CYP2C19 activ: human CYP2C19 activators, primary screen, biochemical, luminescence; activation factor at 5 µM; recombinant CYP2C19, luciferin-H EGE luminescence; active compounds read high; 0 = fully inhibited enzyme, 1 = untreated enzyme; 96,000 tested, under 10 active;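 active = activation factor of at least 2 at 5 µM in the primary screen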;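 note: 0 = wells with 2.5 mM tranylcypromine and 1 = vehicle-only wells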
Target sequence (P33261 whole entry, looked up): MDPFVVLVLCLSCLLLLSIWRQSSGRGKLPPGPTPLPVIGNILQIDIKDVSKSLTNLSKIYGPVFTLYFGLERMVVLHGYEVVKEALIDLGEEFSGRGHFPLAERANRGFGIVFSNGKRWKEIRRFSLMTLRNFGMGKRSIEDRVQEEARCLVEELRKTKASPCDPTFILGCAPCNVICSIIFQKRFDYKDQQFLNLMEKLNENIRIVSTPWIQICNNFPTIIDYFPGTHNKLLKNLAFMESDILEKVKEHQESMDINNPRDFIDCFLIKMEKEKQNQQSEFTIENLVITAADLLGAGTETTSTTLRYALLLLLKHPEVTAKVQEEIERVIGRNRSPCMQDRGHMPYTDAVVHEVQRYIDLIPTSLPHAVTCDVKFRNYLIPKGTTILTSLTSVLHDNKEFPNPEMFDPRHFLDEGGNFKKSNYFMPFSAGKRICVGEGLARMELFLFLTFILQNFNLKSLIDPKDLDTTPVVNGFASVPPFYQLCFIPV
CYP2C9 activ: human CYP2C9 activators, primary screen, biochemical, luminescence. recombinant CYP2C9, luciferin-H conversion; active compounds read high; factor 1 = untreated enzyme, 0 = blocked. actives 1.4% (n = 96,000). AID 1024, 2008. activation factor at 5 µM. Cytochrome P450 2C9 (Homo sapiens), P11712;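 active = activation factor of 2 or more for CYP2C9 at a 5 µM dose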;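 note: 0 = sulfaphenazole-blocked wells and 1 = vehicle-only wells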
Cav3 T inh: Cav3.2 calcium influx blockers – cell-based, Fluo-4 calcium fluorescence, FDSS, MLSMR library, primary screen; Voltage-dependent T-type calcium channel subunit alpha-1H (Homo sapiens), O95180; B-score at 10 µM; actives 4% (n = 100,000); Cav3.2-expressing cells; active compounds read low; AID 449739, 2010;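 active = single-dose well whose peak fluorescence ratio is a statistical outlier from its plate by either plate-standardised score or position-corrected B-score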
HIV Rev-RRE inh: HIV-1 Rev-RRE binding inhibitors, primary screen, biochemical, FRET, protein-RNA interaction; Rev peptide-RRE RNA binding; inhibition, % at 8 µM; actives 0.79% (n = 97,000); P05866;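 active = inhibition above the screen-wide mean plus 3 SD, cut at about 35% in these data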;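 note: 0% = median DMSO wells and 100% = median Neomycin B control wells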
Target sequence (P05866 whole entry, looked up): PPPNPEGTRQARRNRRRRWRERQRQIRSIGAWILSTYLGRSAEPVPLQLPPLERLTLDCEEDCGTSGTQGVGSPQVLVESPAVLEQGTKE
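Assay system: Labelled RRE RNA duplex and labelled Rev peptide | Times: 5 min preincubation and 15 min binding, 25 °C | Detection: FRET, ex 480 nm, em 540 and 671 nm | Evaluation: % inhibition of FRET ratio versus controls | Benchmarks: DMSO wells as 0% and neomycin B wells as 100% inhibition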
CYP2C9 inhib: blockers of cytochrome P450 2C9 activity – biochemical, luminescence, ADME assay, primary screen | CYP2C9 Supersomes, luciferin-H conversion | inhibition, % at 5 µM | actives 20% (n = 96,000) | AID 777, 2007;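 active = blocking of liver enzyme CYP2C9 beyond about 50% at 5 µM, limit read from the data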
CYP2C19 inhib: blockers of cytochrome P450 2C19 activity – biochemical, luminescence, ADME assay, primary screen; P33261; CYP2C19 Supersomes, luciferin-H EGE luminescence, 30 min; inhibition, % at 5 µM; actives 21% (n = 96,000);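 active = CYP2C19 inhibition above a set limit at 5 µM in the primary screen, cut at about 50% in these data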;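 note: plate controls were negative control wells for no effect and 2.5 mM tranylcypromine positive control for full effect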
* marks the source's active call; other numbers are inactive results; / = no result shown; [ ] = another dose, or the depositor's remark. The list is not random: actives were taken first. Their share in the collection is about 27%.

SMILES	CYP2C19 activ	CYP2C9 activ	Cav3 T inh	HIV Rev-RRE inh	CYP2C9 inhib	CYP2C19 inhib
O=C(Cn1ncc2c(=O)oc3ccccc3c21)NCCN1CCN(c2ccccc2F)CC1	1	0.7	1.54	/	34.7	4.4
Cc1ccc(NC(=O)C2COc3ccccc3O2)nc1 (configuration not stated)	0.1	0.7	0.209	0.9	29.5	89.8*
C=CCNc1nc(-c2ccccc2)c(C(=O)OCC)cc1C#N	0.7	0.8	-4.39*	11.7	24.7	25.9
O=C(Cn1sc2ccccc2c1=O)NC12CC3CC(CC(C3)C1)C2	0.6	0.1	/	0.8	90.3*	39.0
COc1cc(CNn2nnnc2N)cc(Br)c1OCC(=O)NC(C)(C)C	0.9	0.9	-0.00127	0.9	6.2	12.2
C=CCn1c(CSc2nc3ccccc3s2)nnc1SCC(=O)NCc1ccccc1	0.6	0.5	-4.31*	1.5	50.1*	38.1
Cn1c(=O)c2c(ncn2CC(=O)Nc2ccc(Cl)cc2Cl)n(C)c1=O	0.8	0.9	-0.000356	-0.4	13.0	18.3
COc1cc(NC(=S)Nc2ccc(S(=O)(=O)N3CCOCC3)cc2)cc(OC)c1OC	1	0.8	1.89	-1.5	16.1	0.7
COc1ccc(OC)c(CCNC(=O)Cn2sc3nc(C)cc(C)c3c2=O)c1	0.8	0.4	0.183	3.0	64.8*	21.6
COc1cc(Cn2c(N)c(C#N)c3nc4ccccc4nc32)cc(OC)c1	1.1	0.4	/	19.2	56.0*	-5.7
CCOc1ccc(C(=O)NCCCn2ccnc2)cc1	0.1	0.8	0.621	6.2	24.9	93.3*
CC(=O)C1=C(C)Nc2ncnn2C1c1ccc(Cl)cc1 (configuration not stated)	0.4	0.4	0.105	8.4	59.3*	63.8*
O=S(=O)(Nc1ccc2c(c1)CCC2)c1cccs1	0	0.2	-5.58*	1.9	83.0*	98.6*
COc1ccccc1NC(=O)c1ccc(COc2ccccc2OC)o1	0.4	2.8*	0.213	6.8	-184.7	58.5*
CCN1C(=O)N(C)C2(c3ccccc3)N(C)C(=O)N(C)C12c1ccccc1 (configuration not stated)	1.1	1.1	0.48	5.2	-5.8	-11.6
Cc1cc(C)c(-n2c(O)c(C=NCCN3CCOCC3)c(=O)[nH]c2=O)c(C)c1	1.1	1.2	0.0222	6.2	-17.0	-14.1
Cc1cccc(N2C(=O)CC(Sc3nnc(C)s3)C2=O)c1 (configuration not stated)	/	/	0.437	3.2	/	/
Cc1ccc2cccc(SCC(=O)NCc3ccco3)c2n1	0.2	1.5	/	/	-50.9	81.8*
CC(C)c1cc(C(N)=O)c(NC(=O)c2cccc(COc3ccc(Cl)cc3)c2)s1	0.3	0.3	/	9.2	71.9*	74.0*
COC(=O)C(NC(C)=O)(Nc1ccccn1)C(F)(F)F (configuration not stated)	0.9	0.5	0.0861	1.9	50.3*	12.0
CN(C)/N=C/C=C1\CC/C(=C\c2ccc(Br)cc2)C1=O	0.5	1.1	/	71.5*	-11.0	53.9*
CCOC(=O)NC1(C(F)(F)F)C(=O)N(Cc2ccccc2)C2=C1C(=O)CC(C)(C)C2 (configuration not stated)	0.3	1	3.22	-2.5	4.5	71.0*
O=C(C1CCC1)N1CCc2cc(S(=O)(=O)N3CCc4ccccc4C3)ccc21	/	/	-1.19	7.1	/	/
CC(C)C(=O)Nc1nnc(CSCc2ccccc2F)s1	0.3	0.6	0.0188	5.4	42.2	69.9*
C#CCOCCOCCOCCNc1nc(N2CCN(C(=O)[C@H](CCC(=O)O)n3cc(C(N)[C@H](C)CC)nn3)CC2)nc(N2CCN(C(=O)[C@H](CCC(=O)O)n3cc(C(N)[C@H](C)CC)nn3)CC2)n1 (some centres not stated)	/	/	0.14	/	/	/
SMILES	CYP2C19 activ	CYP2C9 activ	Cav3 T inh	HIV Rev-RRE inh	CYP2C9 inhib	CYP2C19 inhib
CC(=O)N1CN(Cc2ccccn2)Cc2c1sc1c2CCCC1	0.7	0.9	0.435	0.1	14.4	26.9
COc1ccc(N2C(=O)CCC2(C#N)c2ccc(OC)cc2)cc1 (configuration not stated)	0.3	0.8	0.58	1.3	23.2	65.7*
CCCCSc1nc(NCc2ccco2)c2c3c(sc2n1)COC(C)(C)C3	0.9	0.5	-5.7*	11.3	46.2	10.6
Cc1ccc(-c2nc3ccccc3n3nnnc23)cc1	0.9	0.9	-0.0922	-1.1	12.7	9.6
CCN(CC)c1ccc2cc(S(=O)(=O)c3ccc(Cl)cc3)c(=O)oc2c1	/	/	-4.08*	/	/	/
Cc1ccc(CN(C(=O)Cn2nnc3ccccc32)C(C(=O)NCc2ccco2)c2cccs2)cc1 (configuration not stated)	0.3	0.6	-9.36*	6.2	40.1	72.8*
Cc1ccc(C(=O)Nc2nc(=O)n(C(=O)CC(C)C)s2)cc1	0.9	0.2	-3.8	3.2	84.1*	7.5
c1cc(-c2nc3cc(Cc4ccc5oc(-c6ccncc6)nc5c4)ccc3o2)ccn1	0.9	0.5	/	/	51.1*	11.2
Cc1ccc(N(CC(=O)NC2CCC(C)CC2)S(=O)(=O)c2cccnc2)cc1 (configuration not stated)	0.5	0.7	-0.402	6.5	26.1	49.4
CCOc1ccc(N(CC(=O)NC2CCCC(C)C2C)S(=O)(=O)c2c(C)noc2C)cc1 (configuration not stated)	0.9	0.8	-0.411	/	17.9	5.5
CCS(=O)(=O)Nc1ccc(-c2nnc(SCC(=O)c3ccc(NC(C)=O)c(OC)c3)o2)cc1	0.9	0.9	/	-5.5	5.2	14.9
CCCn1c(SCC(=O)NC(=O)NCc2ccco2)n[nH]c1=O	0.9	0.8	-0.0611	-2.8	21.1	8.6
C=CCc1cccc2cc(C(=O)NC3=C(C#N)CCC3)c(=O)oc12	0.9	1.2	0.656	6.0	-18.5	12.6
CCCOC(=O)C1=C(C)NC2=C(C(=O)CCC2)C1c1cccs1 (configuration not stated)	0.2	0.3	1.38	0.9	71.4*	78.2*
COC(=O)c1cn(NC(=O)c2cccnc2)c(=O)c2ccccc12	1.1	0.9	-0.582	2.4	6.7	-8.3
CN(C)c1nc2sc3c(c2c(=O)n1C)CC(C)(C)OC3	0.9	1	-0.905	2.1	4.8	6.3
CN(C)c1ccc(/C=C(\C#N)C(=O)Nc2nc3c(s2)CCN(Cc2ccccc2)C3)cc1	0.5	0.8	-3.97*	103.6*[fluorescence artefact?]	19.7	46.3
NC(=O)c1ccsc1NC(=O)c1ccc2c(c1)CCCC2	/	/	-0.54	/	/	/
O=C(NC1CCCC1)C(c1ccc(Cl)cc1)N1CCOCC1 (configuration not stated)	0.8	0.8	-0.86	/	24.5	15.6
CC(=O)SCC(=O)N=c1sc2cc(F)ccc2n1C	0.8	1.1	-6.21*	1.9	-13.1	18.6
Nc1c(-c2ccc(Cl)cc2)cnn1-c1cccc(C(F)(F)F)c1	0.8	1.9	-0.0921	-1.0	-88.3	21.8
O=C(CN(c1ccc(F)cc1)S(=O)(=O)c1ccc2c(c1)OCCO2)Nc1cccnc1	0.1	0	-0.0732	8.2	98.8*	92.3*

Source: PubChem
